# In paper PMC3669666 (Biochemistry, 2013):
# “And” between values parts separate entries of the source, which are not always exact repeats. Equal values may be shown once. Read-outs that look alike come from different tables or passages of the source.
# Experiments:
# [1] = target: frog AHR1β S263P mutant (Xenopus laevis, UniProt Q4QY30, S263P); assay: Transactivation; type: cell-based
# Outline: (§1)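 COS-7 cells in DMEM with 10% FBS (37°, 5% CO₂), 30,000/well, transfected 24 hours later in triplicate wells. Each well received 50 ng AHR construct, 50 ng X. laevis ARNT1, 20 ng pGudLuc6.1 (CYP1A1 enhancer, four XREs) and 3 ng pRL-TK, with empty vector to 300 ng. After 5 hours, graded TCDD was added (0.5% DMSO), and cells were lysed 18 hours later. EC50 came from regression of fractional firefly/Renilla response (vehicle-subtracted, max=1); n=3-4.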
# [2] = target: frog AHR1β A370S mutant (Xenopus laevis, UniProt Q4QY30, A370S); assay: Transactivation; type: cell-based
# [3] = target: frog AHR1β T256A mutant (Xenopus laevis, UniProt Q4QY30, T256A); assay: Transactivation; type: cell-based
# Outline: as §1
# [4] = target: T1, frog AHR1β A354S/N325S mutant (Xenopus laevis, UniProt Q4QY30, A354S/N325S); assay: Velocity sedimentation analysis of [3H]TCDD binding; details: 2 nM [3H]TCDD, 18 hr at 4° C, sucrose gradients
# Outline: (§2)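 They were incubated 18 hr at 4 °C with 2 nM [3H]TCDD, then run on sucrose gradients in a vertical rotor. Peak-fraction dpm minus unprogrammed-lysate dpm gave specific binding, expressed relative to wild-type AHR1β. AHR input was checked by western blot. Three replicates.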
# [5] = system: mouse AHR S359A; details: S359A in mouse AHR vs wild type; cited from earlier work
# [6] = target: frog AHR1β S371T mutant (Xenopus laevis, UniProt Q4QY30, S371T); assay: Transactivation; type: cell-based
# Outline: as §1
# [7] = target: frog AHR1β T256A/S263P mutant (Xenopus laevis, UniProt Q4QY30, S263P/T256A); assay: Transactivation; type: cell-based
# Outline: as §1
# [8] = target: mouse AHR^b-1 (Mus musculus, UniProt P30561); assay: Transactivation; type: cell-based
# [9] = target: frog AHR1β KHSR mutant (R345K, D346H, T347S, G348R) (Xenopus laevis, UniProt Q4QY30, D346H/G348R/R345K/T347S); assay: Transactivation; type: cell-based
# [10] = system: AHR1α; details: AHR1α vs mouse AHR; cited from earlier work
# [11] = system: chimeric AHR (frog AHR1β with mouse LBD); assay: Velocity sedimentation analysis of [3H]TCDD binding; set-up: species or system Xenopus laevis / mouse; details: 2 nM [3H]TCDD, 18 hr at 4° C, sucrose gradients
# Outline: as §2
# [12] = target: frog AHR1β S294Q mutant (Xenopus laevis, UniProt Q4QY30, S294Q); assay: Transactivation; type: cell-based
# Outline: as §1
# [13] = target: frog AHR1β A354S mutant (Xenopus laevis, UniProt Q4QY30, A354S); assay: Transactivation; type: cell-based
# Outline: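 COS-7 cells (DMEM, 10% FBS, 37°, 5% CO2) were seeded at 30,000/well. After 24 h, triplicate wells were co-transfected with 50 ng AHR plasmid, 50 ng X. laevis ARNT1, 20 ng pGudLuc6.1 (mouse CYP1A1 enhancer, four XREs) and 3 ng pRL-TK, totalling 300 ng. Five hours later, cells received 0.5% DMSO or graded FICZ. Firefly/Renilla luciferase was read at 3 h, vehicle-subtracted and normalized to maximum. EC50 came from nonlinear regression (bottom 0, top 1). n=3-4.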
# [14] = target: X. laevis AHR1β (Xenopus laevis, UniProt Q4QY30); assay: Transactivation; type: cell-based
# Outline: (§3)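 Same COS-7 co-transfection: AHR construct, X. laevis ARNT1, pGudLuc6.1 firefly reporter and pRL-TK control, total DNA 300 ng, triplicate wells. Graded FICZ (0.5% DMSO vehicle) was added 5 hours post-transfection. Cells were lysed 3 hours after dosing for dual luciferase. Firefly/Renilla ratio, minus vehicle, was normalized to each AHR's maximum. EC50 came from non-linear regression with background 0 and maximum 1; 3-4 replicates.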
# [15] = target: T2, frog AHR1β N325S mutant (Xenopus laevis, UniProt Q4QY30, N325S); assay: Transactivation; type: cell-based
# [16] = target: T1, frog AHR1β A354S/N325S mutant; assay: Transactivation; type: cell-based
# [17] = system: frog AHR1β; assay: Velocity sedimentation analysis of [3H]TCDD binding; set-up: species or system Xenopus laevis; details: 2 nM [3H]TCDD, 18 hr at 4° C, sucrose gradients
# Outline: as §2
# [18] = system: AHR1β; details: AHR1β vs mouse AHR; cited from earlier work
# [19] = target: T2, frog AHR1β N325S mutant; assay: Velocity sedimentation analysis of [3H]TCDD binding; details: 2 nM [3H]TCDD, 18 hr at 4° C, sucrose gradients
# [20] = system: AHR from the common tern; details: common tern AHR vs chicken AHR; cited from earlier work
# [21] = target: chimeric frog AHR1β containing the mouse LBD (Xenopus laevis, UniProt P30561+Q4QY30); assay: Transactivation; type: cell-based
# Outline: as §3
structure (smiles),measurement,setting,value
"Clc1cc2c(cc1Cl)Oc1cc(Cl)c(Cl)cc1O2 [TCDD, 2,3,7,8-tetrachlorodibenzo-p-dioxin]",EC50,[1],23.7 ± 8.8 nM
same,EC50,[2],1 ± 0.4 nM
same,fold greater TCDD responsiveness relative to AHR1β,[2]; A370S vs wild type AHR1β,18.6 fold
same,EC50,[3],23.1 nM
same,TCDD binding (in words),[4],approaching that of the chimera
same,reduction of TCDD binding,[5],40%
same,EC50,[6],13.5 ± 3.3 nM
same,EC50,[7],20.6 ± 8 nM
same,EC50,[8],0.5 ± 0.16 nM
same,EC50,[9],23 nM
same,fold lower TCDD affinity than mouse AHR,[10],more than 25 fold
same,TCDD binding (in words),[11],greatest TCDD binding
same,EC50,[12],25.9 ± 1.1 nM
same,EC50,[13],1.2 ± 0.4 nM
same,EC50,[14],18.6 ± 4.7 nM
same,EC50,[15],5.7 ± 1.6 nM
same,fold greater TCDD responsiveness (EC50 decline) relative to AHR1β,[15]; N325S vs wild type AHR1β,3 fold and 3.2 fold
same,EC50,"[16]; EC50 for reporter gene induction, TCDD, (24 hr), COS-7 cells, A354S/N325S",0.8 nM and 0.82 nM
same,fold greater TCDD responsiveness relative to AHR1β,[16]; N325S/A354S vs wild type AHR1β,~23 fold
same,TCDD binding (in words),[17],barely detectable
same,fold lower TCDD affinity than mouse AHR,[18],more than 25 fold
same,TCDD binding (in words),[19],greater TCDD binding than either A354S or A370S
same,fold lower TCDD affinity than AHR from chicken,[20],7 fold
"O=Cc1c2[nH]c3ccccc3c2cc2[nH]c3ccccc3c12 [FICZ, 6-formylindolo[3,2b]carbazole]",fold increase in FICZ responsiveness,"[2]; A370S vs AHR1β, 3 hr",about 2 fold
same,EC50,"[2]; read-out: EC50 for reporter gene induction, FICZ, (3 hr), COS-7 cells, A370S",0.04 nM
same,FICZ responsiveness (in words),"[13]; A354S, 3 hr",restored responsiveness to a level comparable to the chimera
same,EC50,"[13]; read-out: EC50 for reporter gene induction, FICZ, (3 hr), COS-7 cells, A354S",0.04 nM
same,EC50,"[14]; read-out: EC50 for reporter gene induction, FICZ, (3 hr), COS-7 cells, AHR1β",0.08 nM
same,fold more responsive to FICZ than AHR1β,"[21]; chimera vs AHR1β, 3 hr",2.7 fold
same,EC50,"[21]; read-out: EC50 for reporter gene induction, FICZ, (3 hr), COS-7 cells, chimera",0.03 ± 0.01 nM
same,fold increase in FICZ responsiveness,"[15]; N325S vs AHR1β, 3 hr",about 2 fold
same,EC50,"[15]; read-out: EC50 for reporter gene induction, FICZ, (3 hr), COS-7 cells, N325S",0.07 nM
